In experiment [1] the target is T1, Bromodomain-containing protein 4 (Homo sapiens, UniProt O60885). Briefly: Inhibition of BRD4 bromodomain 1 (unknown origin) expressed in Escherichia coli Bl21(DE3)-pRARE cells by fluorescence anisotropy. In short, it runs like this: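 BRD4-D1 ligand displacement read by fluorescence anisotropy, reported as IC50; mean and standard deviation of three independent trials; IC50 above 100 μM reported as >100.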
In general terms: In fluorescence polarisation assays a small probe gives low polarisation when free and higher when bound to something large.

Experiment [2] has as its target T1, Bromodomain-containing protein 4. Briefly: Inhibition of BRD4 bromodomain 1 in human MM1S cells assessed as decrease in c-MYC expression after 6 hrs by Western blot analysis. Format: cell-based. In general terms: In western blotting, separated proteins are transferred to a membrane and probed.
For a further experiment, the system named is MM1.S. Briefly: Antiproliferative activity against human MM1S cells assessed as reduction in cell viability after 69 hrs by Alamar blue assay. The experiment is classed as functional, cell-based. In short, it runs like this:
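MM.1S cell viability, read as EC50 from a nonlinear curve fit; mean ± SEM of three biological replicates, each run in three technical replicates.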
In general terms: The colour change of resazurin is a common sign of viable cells or microbes.

For experiment [3], the target named is Mitogen-activated protein kinase 14 (Homo sapiens, UniProt Q16539). Briefly: Binding affinity to wild-type human full length p38-alpha (M1 to S360 residues) expressed in bacterial expression system by Kinomescan method. Put shortly: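 Kd for p38α from KINOMEscan binding; mean and standard error of two independent trials.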
The target of experiment [4] is T1, Bromodomain-containing protein 4. Briefly: Inhibition of biotinylated histone H4 peptide binding to BRD4 bromodomain 1 (44 to 168 residues) (unknown origin) after 60 mins by Alphascreen method.
The species named for experiment [5] is Homo sapiens. Briefly: Selectivity index, ratio of Kd for human full length p38-alpha (M1 to S360 residues) expressed in bacterial cells to Kd for human partial length BRD4 bromodomain 2 long isoform (K333 to E460 residues) expressed in bacterial cells. Format: cell-based.
The target in experiment [6] is T1, Bromodomain-containing protein 4. Briefly: Binding affinity to human partial length BRD4 bromodomain 1 long isoform (N44 to E168 residues) expressed in bacterial expression system by BROMOscan assay. In short, it runs like this:
(§1)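 Dissociation constants from BROMOscan competition binding; mean and standard error of two independent trials.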

For experiment [7], the target named is SWI/SNF-related matrix-associated actin-dependent regulator of chromatin subfamily A member 2 (Homo sapiens, UniProt P51531). Briefly: Binding affinity to human partial length SMARCA2 (S1377 to Q1486 residues) expressed in bacterial expression system by BROMOscan assay. Put shortly:
as §1

Another experiment addresses CREB-binding protein (Homo sapiens, UniProt Q92793). Briefly: Binding affinity to human partial length CREBBP (R1081 to G1197 residues) expressed in bacterial expression system by BROMOscan assay. In short, it runs like this: as §1
Experiment [8] is filed under the species Homo sapiens. Briefly: Selectivity index, ratio of Kd for human full length p38-alpha (M1 to S360 residues) expressed in bacterial cells to Kd for human partial length BRD4 bromodomain 1 long isoform (N44 to E168 residues) expressed in bacterial cells. Format: cell-based.
In experiment [9] the target is T1, Bromodomain-containing protein 4. Briefly: Binding affinity to human partial length BRD4 bromodomain 2 long isoform (K333 to E460 residues) expressed in bacterial expression system by BROMOscan assay. In short, it runs like this: as §1
Experiment [10] is filed under the species Homo sapiens. Briefly: Selectivity ratio of compound effect on human full length p38-alpha (M1 to S360 residues) expressed in bacterial cells over compound effect on human partial length BRD4 bromodomain 1 long isoform (N44 to E168 residues) expressed in bacterial cells. The experiment is classed as cell-based.

These results are taken from ChEMBL document CHEMBL4364339, “Systematically Mitigating the p38α Activity of Triazole-based BET Inhibitors” (ACS Med Chem Lett, 2019).

Structures are written as SMILES. Active and inactive are the calls of the source. No cut-off for these calls is given here.

Chain of Mitogen-activated protein kinase 14 (Q16539 whole entry, the tested form may be a part): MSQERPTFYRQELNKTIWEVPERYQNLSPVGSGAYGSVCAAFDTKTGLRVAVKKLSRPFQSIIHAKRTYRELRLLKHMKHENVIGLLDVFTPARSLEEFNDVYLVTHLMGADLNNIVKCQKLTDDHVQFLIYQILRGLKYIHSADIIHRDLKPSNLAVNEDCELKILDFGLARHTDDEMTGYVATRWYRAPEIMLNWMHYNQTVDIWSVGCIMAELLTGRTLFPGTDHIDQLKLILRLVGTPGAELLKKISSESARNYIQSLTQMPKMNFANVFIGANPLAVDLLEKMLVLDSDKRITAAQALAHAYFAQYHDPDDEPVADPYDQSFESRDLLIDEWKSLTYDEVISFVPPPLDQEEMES
Chain of CREB-binding protein (Q92793 whole entry, the tested form may be a part, canonical isoform): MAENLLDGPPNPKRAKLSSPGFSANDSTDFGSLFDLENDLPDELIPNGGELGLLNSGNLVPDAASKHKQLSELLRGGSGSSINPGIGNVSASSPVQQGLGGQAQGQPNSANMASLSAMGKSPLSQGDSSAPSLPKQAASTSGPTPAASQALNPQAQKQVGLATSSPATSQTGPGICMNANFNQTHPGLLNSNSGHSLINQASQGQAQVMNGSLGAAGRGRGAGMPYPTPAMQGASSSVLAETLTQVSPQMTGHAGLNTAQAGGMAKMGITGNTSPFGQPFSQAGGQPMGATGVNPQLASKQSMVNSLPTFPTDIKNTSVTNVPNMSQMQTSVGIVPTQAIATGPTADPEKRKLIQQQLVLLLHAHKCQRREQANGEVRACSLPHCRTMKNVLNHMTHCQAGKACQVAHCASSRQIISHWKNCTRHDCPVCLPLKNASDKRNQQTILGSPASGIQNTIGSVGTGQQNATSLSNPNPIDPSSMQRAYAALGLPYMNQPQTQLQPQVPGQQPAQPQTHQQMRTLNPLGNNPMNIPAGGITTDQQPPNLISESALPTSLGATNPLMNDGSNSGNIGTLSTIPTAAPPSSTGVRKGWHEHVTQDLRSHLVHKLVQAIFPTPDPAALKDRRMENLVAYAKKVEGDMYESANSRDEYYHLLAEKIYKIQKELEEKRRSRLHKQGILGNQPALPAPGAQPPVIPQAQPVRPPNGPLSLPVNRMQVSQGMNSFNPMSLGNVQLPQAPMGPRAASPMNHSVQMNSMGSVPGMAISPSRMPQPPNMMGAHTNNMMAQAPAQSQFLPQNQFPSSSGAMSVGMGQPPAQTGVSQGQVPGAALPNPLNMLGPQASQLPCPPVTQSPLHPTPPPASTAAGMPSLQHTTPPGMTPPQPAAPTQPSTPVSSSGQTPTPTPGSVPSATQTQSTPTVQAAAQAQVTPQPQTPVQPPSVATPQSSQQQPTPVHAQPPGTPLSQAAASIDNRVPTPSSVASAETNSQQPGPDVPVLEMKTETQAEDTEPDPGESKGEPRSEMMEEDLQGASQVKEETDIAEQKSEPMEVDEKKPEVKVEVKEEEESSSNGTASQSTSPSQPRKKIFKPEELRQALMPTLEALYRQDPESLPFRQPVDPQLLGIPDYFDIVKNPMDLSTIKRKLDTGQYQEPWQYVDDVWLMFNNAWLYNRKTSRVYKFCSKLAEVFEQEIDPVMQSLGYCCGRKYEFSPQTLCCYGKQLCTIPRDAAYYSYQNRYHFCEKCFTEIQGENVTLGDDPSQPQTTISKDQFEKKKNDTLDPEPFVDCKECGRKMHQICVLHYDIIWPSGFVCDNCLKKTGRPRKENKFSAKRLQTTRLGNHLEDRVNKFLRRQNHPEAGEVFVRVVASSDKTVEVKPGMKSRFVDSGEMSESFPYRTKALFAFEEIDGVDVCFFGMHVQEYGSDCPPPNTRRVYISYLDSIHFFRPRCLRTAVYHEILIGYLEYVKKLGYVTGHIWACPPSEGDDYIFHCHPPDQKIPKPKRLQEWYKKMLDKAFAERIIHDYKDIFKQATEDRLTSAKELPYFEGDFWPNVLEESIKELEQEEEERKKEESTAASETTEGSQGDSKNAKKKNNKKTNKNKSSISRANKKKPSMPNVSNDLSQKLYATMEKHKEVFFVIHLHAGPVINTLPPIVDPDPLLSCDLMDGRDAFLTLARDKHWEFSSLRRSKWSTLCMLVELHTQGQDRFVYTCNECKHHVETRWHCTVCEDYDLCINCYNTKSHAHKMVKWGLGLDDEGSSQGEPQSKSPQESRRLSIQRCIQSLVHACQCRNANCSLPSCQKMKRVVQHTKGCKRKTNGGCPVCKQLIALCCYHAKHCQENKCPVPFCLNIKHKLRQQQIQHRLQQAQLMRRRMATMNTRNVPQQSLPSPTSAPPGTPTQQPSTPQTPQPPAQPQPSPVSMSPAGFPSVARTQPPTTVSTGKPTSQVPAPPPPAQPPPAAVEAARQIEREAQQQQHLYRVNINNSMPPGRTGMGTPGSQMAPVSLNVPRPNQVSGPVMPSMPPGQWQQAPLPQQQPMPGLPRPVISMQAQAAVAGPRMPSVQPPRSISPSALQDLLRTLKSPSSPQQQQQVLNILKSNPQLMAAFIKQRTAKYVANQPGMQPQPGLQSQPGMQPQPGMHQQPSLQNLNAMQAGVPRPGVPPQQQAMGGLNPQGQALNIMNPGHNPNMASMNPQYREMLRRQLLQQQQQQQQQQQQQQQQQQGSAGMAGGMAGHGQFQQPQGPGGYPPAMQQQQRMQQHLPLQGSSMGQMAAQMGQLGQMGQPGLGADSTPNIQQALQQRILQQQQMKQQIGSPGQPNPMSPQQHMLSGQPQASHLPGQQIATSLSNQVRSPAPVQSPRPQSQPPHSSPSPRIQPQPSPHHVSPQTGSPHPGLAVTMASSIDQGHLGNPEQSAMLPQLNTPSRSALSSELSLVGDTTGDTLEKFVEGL
Chain of SWI/SNF-related matrix-associated actin-dependent regulator of chromatin subfamily A member 2 (P51531 whole entry, the tested form may be a part): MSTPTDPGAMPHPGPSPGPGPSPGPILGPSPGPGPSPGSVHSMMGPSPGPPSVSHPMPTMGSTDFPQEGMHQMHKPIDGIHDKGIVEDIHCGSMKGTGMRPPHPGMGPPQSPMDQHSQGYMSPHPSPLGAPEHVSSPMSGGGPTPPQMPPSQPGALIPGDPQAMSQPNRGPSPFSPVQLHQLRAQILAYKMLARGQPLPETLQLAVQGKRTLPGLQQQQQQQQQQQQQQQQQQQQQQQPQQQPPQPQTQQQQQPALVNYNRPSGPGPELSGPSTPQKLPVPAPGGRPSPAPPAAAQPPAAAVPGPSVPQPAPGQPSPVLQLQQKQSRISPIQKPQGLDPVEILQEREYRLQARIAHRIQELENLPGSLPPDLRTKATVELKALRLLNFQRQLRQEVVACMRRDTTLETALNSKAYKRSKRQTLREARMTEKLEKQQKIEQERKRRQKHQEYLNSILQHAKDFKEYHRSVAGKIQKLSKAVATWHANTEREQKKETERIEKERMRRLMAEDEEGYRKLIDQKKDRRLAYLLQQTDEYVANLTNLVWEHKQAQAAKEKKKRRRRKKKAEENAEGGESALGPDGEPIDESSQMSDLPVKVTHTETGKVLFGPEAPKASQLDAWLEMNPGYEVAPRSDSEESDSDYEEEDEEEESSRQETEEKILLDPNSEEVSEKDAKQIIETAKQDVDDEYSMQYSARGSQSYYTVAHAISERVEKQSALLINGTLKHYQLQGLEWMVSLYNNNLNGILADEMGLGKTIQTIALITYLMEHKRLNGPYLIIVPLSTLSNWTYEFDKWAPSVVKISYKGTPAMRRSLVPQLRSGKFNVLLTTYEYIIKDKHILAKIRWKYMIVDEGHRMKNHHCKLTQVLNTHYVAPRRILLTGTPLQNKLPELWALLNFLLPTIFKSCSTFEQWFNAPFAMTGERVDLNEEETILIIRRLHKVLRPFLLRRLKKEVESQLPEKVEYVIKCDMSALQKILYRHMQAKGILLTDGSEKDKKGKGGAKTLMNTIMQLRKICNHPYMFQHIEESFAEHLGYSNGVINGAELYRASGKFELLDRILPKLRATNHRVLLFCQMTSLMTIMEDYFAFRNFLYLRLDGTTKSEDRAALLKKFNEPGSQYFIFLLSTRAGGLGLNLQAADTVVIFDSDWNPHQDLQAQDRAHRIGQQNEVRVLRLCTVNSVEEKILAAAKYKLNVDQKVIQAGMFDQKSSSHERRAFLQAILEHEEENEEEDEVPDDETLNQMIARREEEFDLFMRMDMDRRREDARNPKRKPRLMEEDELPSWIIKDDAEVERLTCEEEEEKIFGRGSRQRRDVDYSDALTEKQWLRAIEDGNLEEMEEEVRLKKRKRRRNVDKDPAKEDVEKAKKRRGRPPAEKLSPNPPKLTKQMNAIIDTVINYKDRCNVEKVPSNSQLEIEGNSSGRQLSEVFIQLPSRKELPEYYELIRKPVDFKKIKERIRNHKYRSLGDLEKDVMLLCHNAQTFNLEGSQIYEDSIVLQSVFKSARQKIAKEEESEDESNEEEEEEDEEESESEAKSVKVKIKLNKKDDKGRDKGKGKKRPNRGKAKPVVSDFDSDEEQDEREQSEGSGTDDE

For the compound `Cc1cc(C)cc(Oc2nccc(-c3c(C4CCCC4)nnn3C3CCNCC3)n2)c1`, in experiment [1], the IC50 was more than 100 µM.

`CCCc1nnn(C2CCN(C(=N)N)CC2)c1-c1ccnc(Oc2cc(C)cc(C)c2)n1`: the IC50 in [1] is more than 100 µM.

`Cc1cc(C)cc(Nc2cccc(-c3c(C)nnn3C3CCNCC3)n2)c1`: the IC50 in [1] worked out at 3.9 µM. Also, in experiment [2], the inhibition entry was “Active”. In the experiment with MM1.S, the EC50 came out at 6.3 µM.

With `Cc1cc(C)cc(Oc2nccc(-c3c(C)nnn3C3CCNCC3)n2)c1`, the IC50 in experiment [1] came out at 11 µM. Besides, the inhibition entry in experiment [2] is “Active”. The EC50 in the experiment on MM1.S was 6.6 µM.

`Cc1cc(C)cc(Oc2nccc(-c3c(-c4ccc(F)cc4)nnn3C3CCNCC3)n2)c1` yielded a Kd in [3] of 0.12 µM. Moreover, the IC50 is more than 100 µM in [1] and 27 µM in experiment [4].

For the compound `Cc1cc(C)cc(Nc2cccc(-c3c(-c4ccc(F)cc4)nnn3C3CCNCC3)n2)c1`, in [3], the Kd is 6.5 µM.

As for `Cc1cc(C)cc(Oc2cccc(-c3c(C)nnn3C3CCN(C(=N)N)CC3)n2)c1`, the Ratio in the experiment filed under Homo sapiens [5] and in the experiment filed under Homo sapiens [8] was more than 100 each time. Besides, the Kd in [6] is 1100 nM; in experiment [3], more than 200 µM; in [7], more than 100 µM; at CREB-binding protein, more than 100 µM; in [9], 940 nM. Besides, the IC50 in experiment [4] was 1.7 µM. Besides, in the experiment with MM1.S, the half-maximal effective concentration (EC50) was more than 50 µM.

`Cc1cc(C)cc(Oc2nccc(-c3c(C(C)C)nnn3C3CCN(C(=N)N)CC3)n2)c1`: the IC50 in [1] is more than 100 µM.

In experiment [3], `Cc1cc(C)cc(Nc2nccc(-c3c(-c4ccc(F)cc4)nnn3C3CCNCC3)n2)c1` came in with a Kd of 0.0022 µM. The Selectivity ratio in the experiment filed under Homo sapiens [10] is more than 10000.

As to `Cc1cc(C)cc(Nc2cccc(-c3c(C)nnn3C3CCN(C(=N)N)CC3)n2)c1`, the Kd in experiment [6] was 1200 nM; in experiment [3] it was more than 25 µM; in experiment [7], more than 100 µM; at CREB-binding protein, 78 µM; in [9], 2100 nM. For the same compound, the EC50 in the experiment with MM1.S is more than 50 µM.

Consider `Cc1cc(C)cc(Oc2cccc(-c3c(C)nnn3C3CCNCC3)n2)c1`, for which the EC50 in the experiment on MM1.S came out at 2.9 µM.

For the compound `Cc1cc(C)cc(Oc2cncc(-c3c(C)nnn3C3CCN(C(=N)N)CC3)c2)c1`, the IC50 in experiment [1] was more than 100 µM.

As to `Cc1cc(C)cc(Oc2nccc(-c3c(C4CCCCC4)nnn3C3CCNCC3)n2)c1`, in [1], the IC50 is more than 100 µM.

Take `Cc1cc(C)cc(Oc2nccc(-c3c(C)nnn3C3CCN(C(=N)N)CC3)n2)c1`: the EC50 in the experiment with MM1.S is more than 50 µM.

In the case of `Cc1cc(C)cc(Oc2cccc(-c3c(-c4ccc(F)cc4)nnn3C3CCNCC3)n2)c1`, binding in [3] was put at a Kd of 5 µM. In other words, the single-digit micromolar range.

`Cc1cc(C)cc(Oc2nccc(-c3c(C(C)(C)C)nnn3C3CCNCC3)n2)c1` yielded an IC50 in [1] of more than 100 µM.

The term IC50 denotes the concentration that inhibits the measured activity by half. Read a low IC50 as higher potency. As usually defined, the EC50 is the concentration needed to bring the measured effect to its halfway point. The Kd is the concentration at which binding is half-saturated. The low end stands for tighter binding, the high end for weaker binding.
